Laboratory results as given in ChEMBL document CHEMBL1687800, “Emergence of metallo-β-lactamase NDM-1-producing multidrug-resistant Escherichia coli in Australia” (2010).
Converted amounts (≈) assume the structure as drawn.

Columns and labels:
Type in all cases: functional
Escherichia coli [1] = assay: Antibacterial activity against Escherichia coli isolate 271
Procedure, shortened: (§1)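 MICs of β-lactams read by Etest on Mueller-Hinton agar plates incubated at 37°C, with susceptibility categories assigned according to CLSI guidelines. Strains tested were a clinical urine isolate (E. coli 271), E. coli TOP10 carrying recombinant plasmid p271A expressing NDM-1, and the TOP10 reference strain.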

Escherichia coli [2] = assay: Antibacterial activity against Escherichia coli TOP10 expressing metallo-beta-lactamase NDM-1; procedure, shortened: as §1
Escherichia coli [3] = assay: Antibacterial activity against Escherichia coli TOP10; procedure, shortened: as §1

SMILES	MIC (Escherichia coli [1])	MIC (Escherichia coli [2])	MIC (Escherichia coli [3])
CO/N=C(\C(=O)N[C@@H]1C(=O)N2C(C(=O)O)=C(COC(C)=O)CS[C@H]12)c1csc(N)n1 [CEFOTAXIME]	512 µg/mL (≈ 1120 µM)	256 µg/mL (≈ 562 µM)	0.12 µg/mL (≈ 0.263 µM)
CC1(C)S[C@@H]2[C@H](NC(=O)[C@H](N)c3ccc(O)cc3)C(=O)N2[C@H]1C(=O)O [AMOXICILLIN]	> 512 µg/mL	> 512 µg/mL	4 µg/mL (≈ 10.9 µM)
C[C@@H](O)[C@H]1C(=O)N2C(C(=O)O)=C(S[C@@H]3CN[C@H](C(=O)N(C)C)C3)[C@H](C)[C@H]12 [MEROPENEM]	16 µg/mL (≈ 41.7 µM)	3 µg/mL (≈ 7.82 µM)	0.06 µg/mL (≈ 0.156 µM)
CC1(C)S[C@@H]2[C@H](NC(=O)[C@H](C(=O)O)c3ccsc3)C(=O)N2[C@H]1C(=O)O [TICARCILLIN]	> 512 µg/mL	> 512 µg/mL	4 µg/mL (≈ 10.4 µM)
C[C@@H](O)[C@H]1C(=O)N2C(C(=O)O)=C(S[C@@H]3CN[C@H](C(=O)Nc4cccc(C(=O)O)c4)C3)[C@H](C)[C@H]12 [ERTAPENEM]	32 µg/mL (≈ 67.3 µM)	3 µg/mL (≈ 6.31 µM)	0.06 µg/mL (≈ 0.126 µM)
CC(C)(O/N=C(\C(=O)N[C@@H]1C(=O)N2C(C(=O)[O-])=C(C[n+]3ccccc3)CS[C@H]12)c1csc(N)n1)C(=O)O [CEFTAZIDIME]	256 µg/mL (≈ 468 µM)	128 µg/mL (≈ 234 µM)	0.06 µg/mL (≈ 0.11 µM)
C[C@H]1[C@H](NC(=O)/C(=N\OC(C)(C)C(=O)O)c2csc(N)n2)C(=O)N1S(=O)(=O)O [AZTREONAM]	64 µg/mL (≈ 147 µM)	0.25 µg/mL (≈ 0.574 µM)	–
CO[C@@]1(NC(=O)Cc2cccs2)C(=O)N2C(C(=O)O)=C(COC(N)=O)CS[C@@H]21 [CEFOXITIN]	512 µg/mL (≈ 1200 µM)	256 µg/mL (≈ 599 µM)	4 µg/mL (≈ 9.36 µM)
CO/N=C(\C(=O)N[C@@H]1C(=O)N2C(C(=O)[O-])=C(C[N+]3(C)CCCC3)CS[C@H]12)c1csc(N)n1 [CEFEPIME]	64 µg/mL (≈ 133 µM)	16 µg/mL (≈ 33.3 µM)	–
C[C@@H](O)[C@H]1C(=O)N2C(C(=O)O)=C(SCCNC=N)C[C@H]12 [IMIPENEM ANHYDROUS]	6 µg/mL (≈ 20 µM)	4 µg/mL (≈ 13.4 µM)	–
CCN1CCN(C(=O)N[C@@H](C(=O)N[C@@H]2C(=O)N3[C@@H]2SC(C)(C)[C@@H]3C(=O)O)c2ccccc2)C(=O)C1=O [PIPERACILLIN]	> 512 µg/mL	512 µg/mL (≈ 989 µM)	1 µg/mL (≈ 1.93 µM)
